Experimental data as given in publication PMC4631057 (ACS chemical biology, 2015).

Key:
[1] = tested on: Bcl-2, Msi1, and XIAP mRNAs; assay: mRNA stability after actinomycin D in HCT-116; type: cell-based, human; conditions: 20 μM, 5 μg/mL actinomycin D, compared to DMSO control
Procedure, shortened: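 HCT-116 cells, cultured in DMEM with 10% FBS at 37 °C and 5% CO2, were exposed to 5 μg/mL actinomycin D together with 20 μM test compound or DMSO. Half-lives of Bcl-2, Msi1 and XIAP mRNAs were determined. Data are representative of two independent experiments.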

[2] = target: HuR bound Msi1 mRNA (Homo sapiens, UniProt Q15717); assay: RNP IP, HuR-bound Msi1 mRNA in HCT-116 cell lysate; type: cell-based; conditions: 50 μM, compared to DMSO control
Procedure, shortened: (§1)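 HCT-116 lysate, prepared with a protein G immunoprecipitation kit, incubated 30 min with test compound or DMSO. HuR antibody, or mouse IgG as negative control, was then added for 60 min. Complexes were collected on protein G agarose, RNA isolated, and bound transcripts quantified by qRT-PCR. Mean ± SD of two independent experiments.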

[3] = tested on: cleaved PARP, cleaved caspase-3, LC3 conversion; assay: Western blot of apoptosis and autophagy markers in HCT-116; type: cell-based, human; conditions: 75 μM, 48 h
Procedure, shortened: (§2)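 HCT-116 cells were grown in DMEM with 10% FBS and 1% antibiotics at 37 °C in humidified 5% CO2. They were treated with test compound or DMSO at the indicated doses for 48 h. Protein levels were then measured by Western blot, with α-tubulin as loading control.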

[4] = tested on: Wnt signaling pathway; assay: Wnt responsive 7xTcf promoter/luciferase reporter assay in HCT-116; type: cell-based, human; conditions: 20 μM, 24 h, 20 mM LiCl stimulation, compared to DMSO control
Procedure, shortened: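 HCT-116 cells were infected with the 7TFP lentiviral vector to stably express the 7xTcf promoter/luciferase construct. Cells were plated and allowed to attach overnight. They were then stimulated with 20 mM LiCl and treated with 20 μM test compound or DMSO for 24 h. Cells were lysed in reporter lysis buffer and luciferase was assayed. Activity was normalized to total protein. Values are mean ± SD of three independent experiments, compared with DMSO by one-way ANOVA.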

[5] = target: HuR-bound XIAP mRNA (Homo sapiens, UniProt Q15717); assay: RNP IP, HuR-bound XIAP mRNA in HCT-116 cell lysate; type: cell-based; conditions: at indicated doses, compared to DMSO
Procedure, shortened: as §1

[6] = tested on: protein levels of Bcl-2, Msi1, and XIAP; assay: Western blot of HuR target protein levels in HCT-116; type: cell-based, human; conditions: indicated doses, 48 h
Procedure, shortened: as §2

[7] = tested on: ARE^Msi1–FITC; assay: FP titration of Bcl-xL with Msi1-FITC; type: binding; conditions: highest concentration tested 1000 nM; 2 nM Msi1-FITC
[8] = target: HuR RRM1/2 (UniProt Q15717 20-186); assay: AlphaLISA
[9] = target: T1, HuR full-length (human, UniProt Q15717 1-326); assay: competition
[10] = target: T1, HuR full-length; assay: fluorescence polarization
[11] = target: T1, HuR full-length; assay: fluorescence polarization; remark: listed apart in the source
[12] = target: T1, HuR full-length; assay: fluorescence polarization; remark: listed apart in the source

T1 sequence (Q15717 whole entry): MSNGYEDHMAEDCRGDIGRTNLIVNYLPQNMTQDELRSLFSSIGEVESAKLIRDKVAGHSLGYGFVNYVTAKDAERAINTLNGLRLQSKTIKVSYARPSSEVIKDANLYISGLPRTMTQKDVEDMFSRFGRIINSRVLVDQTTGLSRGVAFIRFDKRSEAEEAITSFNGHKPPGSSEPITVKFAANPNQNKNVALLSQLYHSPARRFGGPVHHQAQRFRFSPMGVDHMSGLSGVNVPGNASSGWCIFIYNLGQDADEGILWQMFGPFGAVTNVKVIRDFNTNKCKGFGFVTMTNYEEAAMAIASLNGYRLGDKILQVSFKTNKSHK
Chain of HuR RRM1/2 (Q15717 20-186): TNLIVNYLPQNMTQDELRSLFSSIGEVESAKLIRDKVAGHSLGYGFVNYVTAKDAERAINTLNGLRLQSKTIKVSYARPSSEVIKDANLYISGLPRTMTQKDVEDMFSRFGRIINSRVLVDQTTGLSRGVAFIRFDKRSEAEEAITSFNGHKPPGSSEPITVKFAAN
Chain of HuR-bound XIAP mRNA (Q15717 2-326 limits assumed): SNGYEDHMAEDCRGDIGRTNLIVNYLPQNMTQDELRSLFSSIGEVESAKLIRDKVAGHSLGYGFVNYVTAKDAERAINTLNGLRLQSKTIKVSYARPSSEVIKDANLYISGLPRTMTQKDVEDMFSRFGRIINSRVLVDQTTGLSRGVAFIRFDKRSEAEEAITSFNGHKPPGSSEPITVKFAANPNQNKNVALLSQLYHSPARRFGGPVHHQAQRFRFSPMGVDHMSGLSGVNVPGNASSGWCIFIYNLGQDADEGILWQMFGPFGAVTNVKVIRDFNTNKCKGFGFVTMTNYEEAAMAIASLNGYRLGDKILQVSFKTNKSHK
Chain of HuR bound Msi1 mRNA (Q15717 2-326 limits assumed): as above

CCN(CC)C(=O)CC(c1cc(OC)c(OC)c(OC)c1)c1c(OC)cc(OC)c2c(-c3ccccc3)cc(=O)oc12 (stereo not drawn) [CMLD-1]
effect on half-lives of Bcl-2, Msi1 and XIAP mRNAs [1]: shortened the half-lives
effect on HuR bound Msi1 mRNA (RNP IP) [2]: significantly blocked
LC3-I conversion to LC3-II [3]: detected
PARP cleavage [3]: obvious PARP cleavage
caspase-3 cleavage [3]: subtle caspase-3 cleavage
effect on Wnt signaling (luciferase reporter) [4]: significantly impacted
effect on HuR-bound XIAP mRNA (RNP IP) [5]: potently inhibited
effect on protein levels of Bcl-2, Msi1, and XIAP [6]: decreased

Bcl-xL: non-RNA binding protein used as specificity control
binding to ARE^Msi1–FITC (in words) [7]: no binding

B1: Msi1 RNA biotinylated (ssRNA)
RNA: GCUUUUAUUUAUUUUG
Kd [8]: 75 nM

B2: Msi1 RNA unlabeled (ssRNA)
RNA: GCUUUUAUUUAUUUUG
IC50 [9]: 17.9 nM

B3: Bcl-2-FITC (AREBcl-2) (ssRNA)
RNA: AAAAGAUUUAUUUAUU
binding result [10]: binds

B4: APC-FITC (ssRNA)
RNA: UAUUUGAUAGUACACU
binding signal [11]: 20 fold lower affinity than Msi1

B5: XIAP-FITC (AREXIAP) (ssRNA)
RNA: UAGUUAUUUUUAUGUC
binding result [10]: binds

B6: Msi1-FITC (AREMsi1) (ssRNA)
RNA: GCUUUUAUUUAUUUUG
Kd [12]: ~3 nM
